Tests used:
CCRF-CEM = test: Cytotoxicity against human CEM cells assessed as cell survival after 72 hrs by calcein-AM assay; format: functional, cell-based
Summary of the method: (§1)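 Cells grown in DMEM with 10% fetal calf serum, 4 mM glutamine, penicillin/streptomycin, 37 °C, 5% CO2. Seeded at about 1.25 × 10^5 cells/mL and stabilised 3 h. Six 4-fold dilutions added from DMSO stocks, highest usually 50 µM, DMSO ≤0.6% final. After 72 h, calcein AM for 1 h, fluorescence read. Triplicates, ≥3 repeats; IC50 from dose-response curves.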

BJ = test: Cytotoxicity against human BJ cells assessed as cell survival after 72 hrs by calcein-AM assay; format: cell-based; summary of the method: as §1
MCF7 = test: Cytotoxicity against human MCF7 cells assessed as cell survival after 72 hrs by calcein-AM assay; format: functional, cell-based; details: MCF7, 72 h; summary of the method: as §1
RPMI-8226 = test: Cytotoxicity against human RPMI 8226 cells assessed as cell survival after 72 hrs by calcein-AM assay; format: functional, cell-based; details: RPMI-8226, 72 h; summary of the method: as §1
Phaseolus vulgaris = test: Phyto activity in Phaseolus vulgaris cv. Pinto assessed as prolongation of the second internode after 5 days by brassinolide-type activity assay; format: functional
Summary of the method: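 Bean seedlings germinated 2 days, grown in perlite with diluted Hoagland solution (pH 5.7) at 25-27 °C under 16/8 h light. Seven-day-old plants with 2 mm second internodes received compound in 5 µL lanolin at the bract scar; controls got lanolin alone. ≥7 plants per experiment, ≥3 repeats. Internode length measured after 5 days, difference from control.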

Compound	IC50 (CCRF-CEM) [µM]	IC50 (BJ) [µM]	IC50 (MCF7) [µM]	IC50 (RPMI-8226) [µM]	Activity (Phaseolus vulgaris) [mm]
CC(=O)O[C@H]1CC[C@H]2[C@@H]3CC(=O)[C@@]4(F)C[C@H](O)[C@H](O)C[C@]4(C)[C@H]3CC[C@]12C	> 50	> 50	> 50	> 50	12.3
CC(=O)O[C@H]1CC[C@H]2[C@@H]3CC(=O)[C@@]4(F)C[C@@H](O)[C@@H](O)C[C@]4(C)[C@H]3CC[C@]12C	> 50	> 50	> 50	> 50	21.4
C[C@]12CC[C@@H](F)C[C@@H]1C(=O)C[C@@H]1[C@@H]2CC[C@]2(C)C(=O)CC[C@@H]12	> 50	> 50	> 50	> 50	14.9
CC(=O)O[C@H]1CC[C@H]2[C@@H]3CC(=O)[C@@]4(F)C[C@H](F)CC[C@]4(C)[C@H]3CC[C@]12C	42.9	> 50	> 50	> 50	19.8
CC(=O)O[C@H]1CC[C@H]2[C@@H]3CC(=O)[C@@]4(F)C[C@@H](O)CC[C@]4(C)[C@H]3CC[C@]12C	> 50	> 50	> 50	> 50	17.1
C[C@]12CC[C@H](O)C[C@@H]1C(=O)C[C@@H]1[C@@H]2CC[C@]2(C)[C@@H](OC(=O)c3ccccc3)CC[C@@H]12	> 50	> 50	> 50	> 50	3.8
CC(C)[C@@H](C)[C@@H](O)[C@H](O)[C@@H](C)[C@H]1CC[C@H]2[C@@H]3CC(=O)[C@H]4C[C@H](F)CC[C@]4(C)[C@H]3CC[C@]12C	13.8	45.9	25.7	23.5	13.2
CC(=O)O[C@H]1CC[C@H]2[C@@H]3CC(=O)[C@@]4(F)C[C@H](O)CC[C@]4(C)[C@H]3CC[C@]12C	> 50	> 50	> 50	> 50	21.4
CC(C)[C@@H](C)/C=C/[C@@H](C)[C@H]1CC[C@H]2[C@@H]3CC(=O)[C@H]4C[C@H](F)CC[C@]4(C)[C@H]3CC[C@]12C	> 50	> 50	> 50	> 50	9.9
C[C@]12CC[C@H]3[C@@H](CC(=O)[C@@]4(F)C[C@@H](O)CC[C@]34C)[C@@H]1CC[C@@H]2O	> 50	> 50	> 50	> 50	16.9
C[C@]12CC[C@H]3[C@@H](CC(=O)[C@@]4(F)C[C@@H](O)[C@@H](O)C[C@]34C)[C@@H]1CC[C@@H]2O	> 50	> 50	> 50	45.4	21.8
C[C@]12CC[C@H]3[C@@H](CC(=O)[C@@]4(F)CC=CC[C@]34C)[C@@H]1CC[C@@H]2O	> 50	> 50	> 50	> 50	13.6
CC(C)[C@@H](C)/C=C/[C@@H](C)[C@H]1CC[C@H]2[C@@H]3CC(=O)[C@H]4C[C@@H](O)CC[C@]4(C)[C@H]3CC[C@]12C	26.4	42	40.4	27	9.4
C[C@]12CC[C@@H](F)C[C@@H]1C(=O)C[C@@H]1[C@@H]2CC[C@]2(C)[C@@H](O)CC[C@@H]12	> 50	> 50	> 50	> 50	5.9
C[C@]12CC[C@H]3[C@@H](CC(=O)[C@@]4(F)C[C@H](O)CC[C@]34C)[C@@H]1CC[C@@H]2O	> 50	> 50	> 50	> 50	43.4
C[C@]12CC[C@H]3[C@@H](CC(=O)[C@@]4(F)C[C@H](O)[C@H](O)C[C@]34C)[C@@H]1CC[C@@H]2O	> 50	> 50	> 50	> 50	19.5
CC(=O)O[C@H]1CC[C@H]2[C@@H]3CC(=O)[C@@]4(F)CC=CC[C@]4(C)[C@H]3CC[C@]12C	> 50	> 50	> 50	> 50	21.8
CC(C)[C@@H](C)[C@H](O)[C@@H](O)[C@@H](C)[C@H]1CC[C@H]2[C@@H]3CC(=O)[C@H]4C[C@H](F)CC[C@]4(C)[C@H]3CC[C@]12C	13.8	45.9	25.7	23.5	13.2
C[C@]12CC[C@@H](F)C[C@@H]1C(=O)C[C@@H]1[C@@H]2CC[C@]2(C)[C@@H](OC(=O)c3ccccc3)CC[C@@H]12	> 50	> 50	> 50	> 50	0.8
CC[C@@H](C(C)C)[C@@H](O)[C@H](O)[C@@H](C)[C@H]1CC[C@H]2[C@@H]3CC(=O)[C@H]4C[C@H](O)[C@H](O)C[C@]4(C)[C@H]3CC[C@]12C		> 50	> 50	26	
C[C@]12CC[C@H]3[C@@H](CC(=O)[C@@]4(F)C[C@H](F)CC[C@]34C)[C@@H]1CC[C@@H]2O	> 50	> 50	> 50	> 50	18.4

— ChEMBL document CHEMBL1155008, “Brassinosteroids: synthesis and activity of some fluoro analogues” (J Med Chem, 2008)
